Laboratory results published in ChEMBL document CHEMBL4304743, “Discovery of ( E)- N1-(3-Fluorophenyl)- N3-(3-(2-(pyridin-2-yl)vinyl)-1 H-indazol-6-yl)malonamide (CHMFL-KIT-033) as a Novel c-KIT T670I Mutant Selective Kinase Inhibitor for Gastrointestinal Stromal Tumors (GISTs)” (J Med Chem, 2019).
Calls of active or inactive are those of the source. No cut-off for these calls is given here.

Legend:
[1] = tested on: Mast/stem cell growth factor receptor Kit (Homo sapiens), P10721 [V559D,T670I]; assay: Binding affinity to human partial length c-KIT V559D/T670I double mutant (Y545 to D952 residues) expressed in bacterial expression system assessed as enzyme remaining activity at 1 uM by Kinomescan method relative to control
Sequence of Mast/stem cell growth factor receptor Kit (Homo sapiens), P10721 [V559D,T670I] (P10721 whole entry V559D/T670I, the tested form may be a part): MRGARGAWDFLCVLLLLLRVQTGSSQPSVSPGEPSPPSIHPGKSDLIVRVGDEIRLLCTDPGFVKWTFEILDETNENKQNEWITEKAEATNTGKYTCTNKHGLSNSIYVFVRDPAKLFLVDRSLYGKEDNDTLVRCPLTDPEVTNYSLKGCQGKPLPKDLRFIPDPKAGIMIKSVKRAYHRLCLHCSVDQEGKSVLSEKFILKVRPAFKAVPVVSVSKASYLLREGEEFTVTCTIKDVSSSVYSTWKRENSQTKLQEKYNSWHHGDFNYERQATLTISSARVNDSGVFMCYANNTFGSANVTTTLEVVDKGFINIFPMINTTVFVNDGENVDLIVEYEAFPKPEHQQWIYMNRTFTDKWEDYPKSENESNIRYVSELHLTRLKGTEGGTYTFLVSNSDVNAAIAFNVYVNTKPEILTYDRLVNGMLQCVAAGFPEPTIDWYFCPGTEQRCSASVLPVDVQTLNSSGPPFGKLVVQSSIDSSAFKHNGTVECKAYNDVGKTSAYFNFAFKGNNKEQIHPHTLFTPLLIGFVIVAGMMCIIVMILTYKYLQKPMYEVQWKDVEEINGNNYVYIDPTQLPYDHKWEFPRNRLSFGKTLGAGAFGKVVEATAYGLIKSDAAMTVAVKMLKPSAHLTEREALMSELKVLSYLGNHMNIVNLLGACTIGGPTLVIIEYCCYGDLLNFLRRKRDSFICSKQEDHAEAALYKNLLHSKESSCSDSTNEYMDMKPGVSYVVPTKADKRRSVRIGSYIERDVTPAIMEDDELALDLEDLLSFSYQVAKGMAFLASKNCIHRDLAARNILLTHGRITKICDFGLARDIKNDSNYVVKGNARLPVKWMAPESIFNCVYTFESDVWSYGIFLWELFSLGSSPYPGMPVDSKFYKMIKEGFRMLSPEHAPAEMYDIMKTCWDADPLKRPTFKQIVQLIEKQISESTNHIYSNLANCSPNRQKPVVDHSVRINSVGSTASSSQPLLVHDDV
Summary of the method: (§1)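 KINOMEscan binding profile (DiscoverX) run at 1 μM against a panel of 468 kinases and mutants. Read-out is percent of control (%Ctrl) remaining bound.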

[2] = tested on: Mast/stem cell growth factor receptor Kit (Homo sapiens), P10721 [V559D]; assay: Binding affinity to human partial length c-KIT V559D mutant (Y545 to D952 residues) expressed in bacterial expression system assessed as enzyme remaining activity at 1 uM by Kinomescan method relative to control; summary of the method: as §1
Sequence of Mast/stem cell growth factor receptor Kit (Homo sapiens), P10721 [V559D] (P10721 whole entry V559D, the tested form may be a part): as the sequence (P10721 whole entry V559D/T670I, the tested form may be a part) above, with I670T counted along it

[3] = tested on: Mast/stem cell growth factor receptor Kit (Homo sapiens), P10721 [L576P]; assay: Inhibition of TEL fused c-KIT L576P mutant (unknown origin) transfected in mouse BAF3 cells assessed as growth inhibition after 72 hrs by CCK8 assay; format: cell-based
Sequence of Mast/stem cell growth factor receptor Kit (Homo sapiens), P10721 [L576P] (P10721 whole entry L576P, the tested form may be a part): as the sequence (P10721 whole entry V559D/T670I, the tested form may be a part) above, with D559V, L576P, I670T counted along it
Summary of the method: (§2)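 Tel-c-KIT-transformed BaF3 lines (IL-3 independent) kept in RPMI 1640 with 10% FBS, 2% L-glutamine and pen/strep. Cells at 1.5 to 5 × 10^4 cells/mL mixed with graded compound and incubated 72 h at 37 °C, 5% CO2. Viability by CCK-8 absorbance at 450 nm, normalized to DMSO. GI50 from dose–response fit.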

GISTT1 [4] = assay: Induction of apoptosis in human GISTT1 cells harboring c-KIT 560 to 578 deletion mutant assessed as increase in cleaved PARP level after 24 hrs by Western blot analysis; format: functional, cell-based
Summary of the method: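 GIST cells grown in DMEM with 10% FBS, treated 24 h with serially diluted compound; apoptosis read by Western blot for PARP, with GAPDH as loading control.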

[5] = AUC (0 to infinity) in mouse at 10 mg/kg, po measured after 5 to 720 mins by LC-tandem mass spectrometry analysis; format: ADME, organism-based; design: dose 10 mg/kg, route oral, time infinity; settings: in vivo
Summary of the method: (§3)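 Mice dosed 1 mg/kg i.v. or 10 mg/kg p.o.; plasma drug levels by LC-MS/MS, parameters by noncompartmental analysis; values not from triplicate testing.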

[6] = Oral bioavailability in Sprague-Dawley rat at 10 mg/kg measured after 5 to 720 mins by LC-tandem mass spectrometry analysis; format: ADME, organism-based; settings: in vivo
Summary of the method: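 Male Sprague–Dawley rats (190-210 g), fasted 12 h, given 1 mg/kg i.v. or 10 mg/kg p.o. in DMSO/5% glucose water (1:9). Blood sampled at 2–720 min (i.v.) or 5–720 min (p.o.). Plasma proteins precipitated with methanol using caffeine internal standard, then LC-MS/MS. Noncompartmental analysis; F = AUC0-∞ ratio corrected for dose; triplicate ±SD.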

[7] = biological target: Mast/stem cell growth factor receptor Kit (Homo sapiens, UniProt P10721, T670I); assay: Inhibition of TEL fused wild type c-KIT T670I mutant (unknown origin) transfected in mouse BaF3 cells assessed as reduction in phosphorylation at Y719 residue after 2 hrs by Western blot analysis; format: cell-based
Sequence of Mast/stem cell growth factor receptor Kit (Homo sapiens, UniProt P10721, T670I) (P10721 26-976 T670I limits assumed): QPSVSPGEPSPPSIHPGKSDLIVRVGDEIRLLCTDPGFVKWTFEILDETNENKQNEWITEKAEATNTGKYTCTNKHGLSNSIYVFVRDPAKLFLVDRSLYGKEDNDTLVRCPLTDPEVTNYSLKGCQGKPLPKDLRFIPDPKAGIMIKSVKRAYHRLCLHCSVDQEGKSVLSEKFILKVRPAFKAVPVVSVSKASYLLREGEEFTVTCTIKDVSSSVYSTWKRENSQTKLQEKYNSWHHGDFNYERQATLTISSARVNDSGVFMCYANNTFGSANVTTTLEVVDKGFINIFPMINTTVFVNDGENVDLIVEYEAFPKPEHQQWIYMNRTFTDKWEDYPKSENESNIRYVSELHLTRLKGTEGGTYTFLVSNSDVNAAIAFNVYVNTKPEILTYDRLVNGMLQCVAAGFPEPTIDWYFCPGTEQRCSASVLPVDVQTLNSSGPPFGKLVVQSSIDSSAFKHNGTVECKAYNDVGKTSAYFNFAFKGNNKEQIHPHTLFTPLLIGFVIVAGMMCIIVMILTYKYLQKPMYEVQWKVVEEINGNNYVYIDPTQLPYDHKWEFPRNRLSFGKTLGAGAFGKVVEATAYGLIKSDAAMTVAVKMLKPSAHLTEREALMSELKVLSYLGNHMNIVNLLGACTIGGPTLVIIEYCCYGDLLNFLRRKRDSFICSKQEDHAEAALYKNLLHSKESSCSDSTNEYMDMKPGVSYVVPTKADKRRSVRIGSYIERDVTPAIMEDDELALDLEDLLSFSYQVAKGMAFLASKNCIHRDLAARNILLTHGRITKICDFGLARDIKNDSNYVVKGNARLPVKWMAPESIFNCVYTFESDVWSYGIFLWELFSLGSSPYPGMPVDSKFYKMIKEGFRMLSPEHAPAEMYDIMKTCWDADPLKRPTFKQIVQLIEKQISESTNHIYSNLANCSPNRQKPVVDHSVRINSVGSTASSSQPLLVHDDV

[8] = biological target: Serine/threonine-protein kinase PAK 2 (Homo sapiens, UniProt Q13177); assay: Binding affinity to wild-type human partial length PAK2 (P151 to R525 residues) expressed in bacterial expression system assessed as enzyme remaining activity at 1 uM by Kinomescan assay relative to control
Sequence of Serine/threonine-protein kinase PAK 2 (Q13177 whole entry, the tested form may be a part): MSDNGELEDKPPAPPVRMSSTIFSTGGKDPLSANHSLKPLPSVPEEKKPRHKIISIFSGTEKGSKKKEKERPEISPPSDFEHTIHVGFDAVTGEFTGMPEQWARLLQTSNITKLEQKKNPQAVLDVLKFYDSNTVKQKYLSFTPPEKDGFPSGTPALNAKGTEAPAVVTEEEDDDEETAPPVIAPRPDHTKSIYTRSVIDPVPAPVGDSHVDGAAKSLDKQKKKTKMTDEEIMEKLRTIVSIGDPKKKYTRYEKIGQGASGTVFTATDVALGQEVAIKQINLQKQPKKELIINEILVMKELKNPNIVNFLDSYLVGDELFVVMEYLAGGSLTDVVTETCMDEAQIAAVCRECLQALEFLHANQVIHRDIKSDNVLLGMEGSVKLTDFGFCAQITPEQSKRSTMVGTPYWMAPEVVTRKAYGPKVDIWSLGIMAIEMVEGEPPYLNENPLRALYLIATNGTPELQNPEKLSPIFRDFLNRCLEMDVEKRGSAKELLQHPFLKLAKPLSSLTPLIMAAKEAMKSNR
Summary of the method: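 KINOMEscan competition binding panel of 468 kinases and mutants, compound at 1 μM; binding reported as percent of control.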

[9] = AUC (0 to t) in Sprague-Dawley rat at 10 mg/kg, po measured after 5 to 720 mins by LC-tandem mass spectrometry analysis; format: ADME, organism-based; settings: in vivo
Summary of the method: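 Male Sprague-Dawley rats (190-210 g), fasted 12 h, randomized into two groups: 1 mg/kg i.v. or 10 mg/kg p.o., both formulated in 10% DMSO/90% of 5% glucose water. Blood sampled at 2-720 min (i.v.) or 5-720 min (p.o.). Plasma protein-precipitated with methanol, caffeine internal standard, LC-MS/MS. Noncompartmental analysis; triplicate, ±SD.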

[10] = tested on: Mast/stem cell growth factor receptor Kit (Homo sapiens), P10721 [V654A]; assay: Inhibition of TEL fused c-KIT V654A mutant (unknown origin) transfected in mouse BAF3 cells assessed as growth inhibition after 72 hrs by CCK8 assay; format: cell-based; summary of the method: as §2
Sequence of Mast/stem cell growth factor receptor Kit (Homo sapiens), P10721 [V654A] (P10721 whole entry V654A, the tested form may be a part): as the sequence (P10721 whole entry V559D/T670I, the tested form may be a part) above, with D559V, V654A, I670T counted along it

[11] = biological target: T1, Mast/stem cell growth factor receptor Kit (Homo sapiens, UniProt P10721); assay: Inhibition of wild type TEL fused c-KIT (unknown origin) transfected in mouse BAF3 cells assessed as growth inhibition after 72 hrs by CCK8 assay; format: cell-based; settings: baf3, 72 h
T1 sequence (P10721 whole entry, the tested form may be a part): as the sequence (P10721 whole entry V559D/T670I, the tested form may be a part) above, with D559V, I670T counted along it
Summary of the method: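 IL-3 independent BaF3 cells stably expressing tel-c-KIT wt or tel-c-KIT T670I, grown in RPMI 1640 with 10% FBS, 2% L-glutamine, 37 °C, 5% CO2. Suspension cells at 1.5 to 5 × 10^4 cells/mL mixed with serial compound dilutions and incubated 72 h. Viability read by CCK-8 absorbance at 450 nm, normalized to DMSO; GI50 from curve fit. Selectivity is wt GI50 over T670I GI50.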

GISTT1 [12] = assay: Induction of apoptosis in human GISTT1 cells harboring c-KIT 560 to 578 deletion mutant assessed as increase in cleaved caspase level after 24 hrs by Western blot analysis; format: functional, cell-based
[13] = tested on: Mast/stem cell growth factor receptor Kit (Homo sapiens), P10721 [V559D,T670I]; assay: Inhibition of TEL fused c-KIT T670I/V559D double mutant (unknown origin) transfected in mouse BAF3 cells assessed as growth inhibition after 72 hrs by CCK8 assay; format: cell-based; summary of the method: as §2
[14] = biological target: T1, Mast/stem cell growth factor receptor Kit; assay: Inhibition of TEL fused wild type c-KIT (unknown origin) transfected in mouse BaF3 cells assessed as reduction in phosphorylation at Y703 residue after 2 hrs by Western blot analysis; format: cell-based
Homo sapiens = assay: Antitumor activity against human GIST5R cells xenografted in po dosed nude mouse assessed as reduction in tumor size administered […] via gavage for 28 days post tumor inoculation; format: functional, organism-based
Summary of the method: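 Female nu/nu mice (5 weeks old) given subcutaneous right-flank GIST-5R cells in Matrigel. Dosing began at tumors of 200-400 mm3; randomized, 4 mice per group. Daily oral dosing (QD) at 25, 50 or 100 mg/kg in 0.5% methylcellulose/0.4% Tween80, or vehicle alone, for 28 days. Body weight and tumor volume, (W²×L)/2, measured daily; mean±SEM.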

[15] = Cmax in mouse at 1 mg/kg, iv measured after 2 to 720 mins by LC-tandem mass spectrometry analysis; format: ADME, organism-based; design: dose 1 mg/kg, route intravenous; settings: in vivo; summary of the method: as §3
[16] = tested on: Mast/stem cell growth factor receptor Kit (Homo sapiens), P10721 [UNDEFINED MUTATION]; assay: Inhibition of c-KIT 560 to 578 deletion/T670I double mutant in human GIST5R cells assessed as reduction in c-KIT autophosphorylation at Y823 residue at 0.1 uM to 3 uM after 1 hr by Western blot analysis; format: cell-based
Sequence of Mast/stem cell growth factor receptor Kit (Homo sapiens), P10721 [UNDEFINED MUTATION] (P10721 whole entry, looked up, stated change not applied): as the sequence (P10721 whole entry V559D/T670I, the tested form may be a part) above, with D559V, I670T counted along it
Summary of the method: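 Serial compound dilutions applied for 1 h to GIST-T1, GIST-T1-T670I (CRISPR/Cas9 T670I knock-in, clone confirmed by Sanger sequencing) or GIST-5R cells in DMEM with 10% FBS. Cells then lysed and phospho-proteins detected by standard Western blotting.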

[17] = biological target: Macrophage colony-stimulating factor 1 receptor (Homo sapiens, UniProt P07333); assay: Inhibition of wild-type human partial length CSF1R (I564 to S939 residues) expressed in bacterial expression system after 1 hr by Z-LYTE assay
Sequence of Macrophage colony-stimulating factor 1 receptor (P07333 whole entry, the tested form may be a part): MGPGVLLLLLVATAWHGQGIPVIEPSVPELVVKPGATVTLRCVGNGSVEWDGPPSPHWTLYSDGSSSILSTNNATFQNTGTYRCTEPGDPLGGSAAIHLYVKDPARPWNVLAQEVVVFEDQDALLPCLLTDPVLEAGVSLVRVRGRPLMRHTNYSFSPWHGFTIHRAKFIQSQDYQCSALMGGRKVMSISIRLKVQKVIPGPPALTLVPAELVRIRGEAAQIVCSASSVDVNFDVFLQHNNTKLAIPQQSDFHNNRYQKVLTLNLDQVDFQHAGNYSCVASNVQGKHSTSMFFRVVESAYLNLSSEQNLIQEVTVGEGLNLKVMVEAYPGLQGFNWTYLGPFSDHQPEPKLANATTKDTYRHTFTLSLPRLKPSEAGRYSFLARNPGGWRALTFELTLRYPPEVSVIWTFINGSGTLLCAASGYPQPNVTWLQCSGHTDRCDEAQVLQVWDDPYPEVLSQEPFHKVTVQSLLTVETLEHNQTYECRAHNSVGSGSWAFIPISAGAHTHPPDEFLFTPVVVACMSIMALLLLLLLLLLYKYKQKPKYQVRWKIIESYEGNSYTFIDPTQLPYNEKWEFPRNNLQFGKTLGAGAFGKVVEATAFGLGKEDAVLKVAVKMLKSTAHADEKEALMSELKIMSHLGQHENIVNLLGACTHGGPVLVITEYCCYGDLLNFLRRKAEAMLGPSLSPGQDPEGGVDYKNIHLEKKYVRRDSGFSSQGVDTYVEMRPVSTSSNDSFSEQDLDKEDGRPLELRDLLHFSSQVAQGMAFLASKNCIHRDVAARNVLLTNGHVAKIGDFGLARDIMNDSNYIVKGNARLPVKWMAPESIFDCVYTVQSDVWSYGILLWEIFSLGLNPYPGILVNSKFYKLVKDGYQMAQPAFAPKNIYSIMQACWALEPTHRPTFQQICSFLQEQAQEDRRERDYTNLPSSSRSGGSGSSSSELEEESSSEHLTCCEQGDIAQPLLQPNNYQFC

For `O=C(CC(=O)Nc1ccc2c(/C=C/c3ccccn3)n[nH]c2c1)Nc1cccc(F)c1`, which Activity [1] is on record?
Its Activity is under 1%.

What about the Activity [2] of the same compound?
Its Activity is under 1%.

What about the GI50 [3] of the same compound?
Its GI50 is 157 nM.

And the Activity (GISTT1 [4])?
The Activity was “Dose-dependent effect”.

What about the AUC(0-inf) [5] of the same compound?
The AUC(0-inf) was 1480 ng·h/mL.

And the bioavailability [6]?
Its bioavailability is 27.5%.

What about the EC50 [7] of the same compound?
Its EC50 is 750 nM.

And the Activity [8]?
The Activity was 0.1%.

And the AUC(0-t) [9]?
Its AUC(0-t) is 712 ng·h/mL.

And the GI50 [10]?
The GI50 was 525 nM.

What about the GI50 [11] of the same compound?
The GI50 was 1150 nM.

What about the Activity (GISTT1 [12]) of the same compound?
Its Activity is “Dose-dependent effect”.

What about the GI50 [13] of the same compound?
The GI50 was 122 nM.

What about the EC50 [14] of the same compound?
The EC50 was over 1000 nM.

What about the inhibition (Homo sapiens) of the same compound?
Its inhibition is “Dose-dependent effect”.

What about the Cmax [15] of the same compound?
The Cmax was 3020 ng/mL.

What about the inhibition [16] of the same compound?
Its inhibition is “Active”.

What about the IC50 [17] of the same compound?
Its IC50 is 14.2 to 14.3 nM.
